Measurements reported in ChEMBL document CHEMBL1154167, “Discovery of azetidinyl ketolides for the treatment of susceptible and multidrug resistant community-acquired respiratory tract infections” (J Med Chem, 2009).
Values after ≈ are worked out from the molar mass of the structure shown.

What was measured:
[1] = Metabolic stability in human liver cytosol assessed as compound turnover at 1 uM in presence of aldehyde oxidase inhibitor raloxifene; type: ADME
Procedure, shortened: (§1)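 Human liver cytosol incubations, used as a readout of aldehyde oxidase metabolism, run with and without the AO inhibitor raloxifene.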

[2] = test system: Streptococcus pneumoniae; experiment: Antibacterial activity against multidrug-resistant Streptococcus pneumoniae 1095 harboring ermB gene by NCCLS method; type: functional
[3] = test system: Streptococcus pyogenes; experiment: Antibacterial activity against multidrug-resistant Streptococcus pyogenes 1079 harboring ermB gene by NCCLS method; type: functional
[4] = test system: Haemophilus influenzae; experiment: Antibacterial activity against multidrug-susceptible Haemophilus influenzae 1325 by NCCLS method; type: functional
[5] = target: Voltage-gated inwardly rectifying potassium channel KCNH2 (Homo sapiens, UniProt Q12809); experiment: Inhibition of human ERG by patch-clamp assay
[6] = Metabolic stability in human liver cytosol assessed as compound turnover at 1 uM after 60 mins; type: ADME, tissue-based; details: 1 h; procedure, shortened: as §1
[7] = Metabolic stability in human liver microsomes assessed as hepatic extraction ratio at 1 uM; type: ADME, Microsome; details: read-out: ERH
Procedure, shortened: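 Human liver microsomes used to screen for metabolic clearance; the readout was the microsomal extraction ratio (ER).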

[8] = test system: Streptococcus pneumoniae; experiment: Antibacterial activity against multidrug-resistant Streptococcus pneumoniae 1175 harboring mefA gene by NCCLS method; type: functional
[9] = test system: Streptococcus pneumoniae; experiment: Antibacterial activity against multidrug-susceptible Streptococcus pneumoniae 1016 by NCCLS method; type: functional
[10] = test system: Haemophilus influenzae; experiment: Antibacterial activity against multidrug-susceptible Haemophilus influenzae 1325 infected in po dosed Mongolian gerbil otitis media model assessed as reduction of bacterial infection administered 18 hrs postinfection TID for 2 days measured on day 4 postinfection; type: functional; details: Haemophilus influenzae, 1325, po
Procedure, shortened: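 Gerbil otitis media model infected with H. influenzae 1325; compounds given orally. Efficacy expressed as ED50 in (mg/kg)/dose.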

[11] = test system: Streptococcus pneumoniae; experiment: Antibacterial activity against multidrug-resistant Streptococcus pneumoniae 1095 harboring ermB infected in po dosed mouse respiratory tract model assessed as survival administered 18 hrs postinfection BID for 2 days measured on day 10 postinfection; type: functional; details: Streptococcus pneumoniae, 1095, po; read-out: PD50
Procedure, shortened: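 Murine respiratory tract infection model using S. pneumoniae 1095 (erm). Compounds were given orally. The outcome was the 50% protective dose (PD50), reported as (mg/kg)/dose.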

Voltage-gated inwardly rectifying potassium channel KCNH2, sequence (Q12809 whole entry): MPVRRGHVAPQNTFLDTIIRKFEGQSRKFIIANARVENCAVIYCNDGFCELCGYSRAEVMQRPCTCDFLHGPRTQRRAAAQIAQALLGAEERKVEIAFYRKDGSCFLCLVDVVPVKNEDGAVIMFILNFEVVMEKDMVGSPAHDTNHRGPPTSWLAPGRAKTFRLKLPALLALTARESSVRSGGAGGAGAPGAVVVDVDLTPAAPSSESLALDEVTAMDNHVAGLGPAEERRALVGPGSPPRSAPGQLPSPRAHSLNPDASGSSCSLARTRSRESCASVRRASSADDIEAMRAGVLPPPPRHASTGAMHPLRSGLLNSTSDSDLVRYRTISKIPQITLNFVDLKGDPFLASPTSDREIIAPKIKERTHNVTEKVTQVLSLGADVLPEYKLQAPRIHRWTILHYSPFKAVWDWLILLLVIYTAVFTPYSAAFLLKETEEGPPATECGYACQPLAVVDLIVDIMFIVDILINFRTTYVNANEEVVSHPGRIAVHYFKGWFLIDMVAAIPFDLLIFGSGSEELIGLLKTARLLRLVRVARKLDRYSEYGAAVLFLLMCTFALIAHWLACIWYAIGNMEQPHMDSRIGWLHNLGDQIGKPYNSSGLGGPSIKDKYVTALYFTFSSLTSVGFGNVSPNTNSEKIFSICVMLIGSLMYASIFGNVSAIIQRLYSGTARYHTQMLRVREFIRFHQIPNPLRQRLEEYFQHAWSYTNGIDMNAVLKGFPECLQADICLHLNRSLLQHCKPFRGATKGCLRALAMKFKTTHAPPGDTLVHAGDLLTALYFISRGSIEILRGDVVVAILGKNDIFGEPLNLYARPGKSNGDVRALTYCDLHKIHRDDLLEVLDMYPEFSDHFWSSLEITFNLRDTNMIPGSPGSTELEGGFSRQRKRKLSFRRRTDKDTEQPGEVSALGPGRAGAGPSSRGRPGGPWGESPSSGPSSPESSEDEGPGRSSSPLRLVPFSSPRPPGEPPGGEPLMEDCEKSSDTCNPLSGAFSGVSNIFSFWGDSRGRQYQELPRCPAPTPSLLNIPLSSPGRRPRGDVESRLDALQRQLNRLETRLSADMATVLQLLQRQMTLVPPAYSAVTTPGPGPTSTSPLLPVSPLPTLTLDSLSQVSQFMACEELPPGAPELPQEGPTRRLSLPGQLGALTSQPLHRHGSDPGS

Compound | half-life at 1 µM [1] [h] | MIC [2] [µg/mL] | MIC [3] [µg/mL] | MIC [4] [µg/mL] | IC50 [5] [µM] | Stability [6] | hepatic extraction ratio at 1 µM [7] | MIC [8] [µg/mL] | MIC [9] [µg/mL] | ED50 [10] [mg/kg] | ED50 [11] [mg/kg]
CC[C@H]1OC(=O)[C@H](C)C(=O)[C@H](C)[C@@H](O[C@@H]2O[C@H](C)C[C@H](N(C)C)[C@H]2O)[C@](C)(O)C[C@@H](C)C(=O)[C@H](C)[C@H]2N(C3CN(Cc4ccnc5ncccc45)C3)C(=O)O[C@]12C | < 2 | ≤ 0.06 | 1 (≈ 1.26 µM) | 4 (≈ 5.03 µM) | 80 | Unstable | 0.6 | 0.12 (≈ 0.151 µM) | ≤ 0.06 | – | –
CC[C@H]1OC(=O)[C@H](C)C(=O)[C@H](C)[C@@H](O[C@@H]2O[C@H](C)C[C@H](N(C)C)[C@H]2O)[C@](C)(O)C[C@@H](C)C(=O)[C@H](C)[C@H]2N(C3CN(Cc4cccc5nc[nH]c45)C3)C(=O)O[C@]12C | < 2 | 0.125 (≈ 0.159 µM) | 8 (≈ 10.2 µM) | 8 (≈ 10.2 µM) | – | – | – | 0.5 (≈ 0.638 µM) | ≤ 0.06 | – | –
CC[C@H]1OC(=O)[C@H](C)C(=O)[C@H](C)[C@@H](O[C@@H]2O[C@H](C)C[C@H](N(C)C)[C@H]2O)[C@](C)(O)C[C@@H](C)C(=O)[C@H](C)[C@H]2N(C3CN(Cc4c(O)cnc5cccnc45)C3)C(=O)O[C@]12C | < 2 | ≤ 0.06 | 0.5 (≈ 0.616 µM) | 4 (≈ 4.93 µM) | 67 | Stable | < 0.3 | ≤ 0.06 | ≤ 0.06 | 53.6 | 26.8
CC[C@H]1OC(=O)[C@H](C)[C@@H](O[C@H]2C[C@@](C)(OC)[C@@H](O)[C@H](C)O2)[C@H](C)[C@@H](O[C@@H]2O[C@H](C)C[C@H](N(C)C)[C@H]2O)[C@](C)(OC)C[C@@H](C)C(=O)[C@H](C)[C@@H](O)[C@]1(C)O [CLARITHROMYCIN] | < 2 | > 64 | > 64 | 16 (≈ 21.4 µM) | – | – | – | 16 (≈ 21.4 µM) | ≤ 0.06 | > 100 | > 100
CC[C@H]1OC(=O)[C@H](C)C(=O)[C@H](C)[C@@H](O[C@@H]2O[C@H](C)C[C@H](N(C)C)[C@H]2O)[C@](C)(O)C[C@@H](C)C(=O)[C@H](C)[C@H]2N(C3CN(Cc4ccnc5cccnc45)C3)C(=O)O[C@]12C | < 2 | ≤ 0.06 | 1 (≈ 1.26 µM) | 8 (≈ 10.1 µM) | 196 | Stable | 0.7 | ≤ 0.06 | ≤ 0.06 | – | –
CC[C@H]1OC(=O)[C@H](C)C(=O)[C@H](C)[C@@H](O[C@@H]2O[C@H](C)C[C@H](N(C)C)[C@H]2O)[C@](C)(O)C[C@@H](C)C(=O)[C@H](C)[C@H]2N(C3CN([C@H](C)c4ccnc5ncccc45)C3)C(=O)O[C@]12C | < 2 | ≤ 0.06 | 1 (≈ 1.23 µM) | 4 (≈ 4.94 µM) | 43 | Unstable | 0.3 | 0.25 (≈ 0.309 µM) | ≤ 0.06 | 35.6 | 54.5
CC[C@H]1OC(=O)[C@H](C)C(=O)[C@H](C)[C@@H](O[C@@H]2O[C@H](C)C[C@H](N(C)C)[C@H]2O)[C@](C)(O)C[C@@H](C)C(=O)[C@H](C)[C@H]2N(C3CN(Cc4c(OC)cnc5ncccc45)C3)C(=O)O[C@]12C | < 2 | ≤ 0.06 | ≤ 0.06 | 8 (≈ 9.69 µM) | – | – | 0.8 | ≤ 0.06 | ≤ 0.06 | – | –
CC[C@H]1OC(=O)[C@H](C)C(=O)[C@H](C)[C@@H](O[C@@H]2O[C@H](C)C[C@H](N(C)C)[C@H]2O)[C@](C)(OC)C[C@@H](C)C(=O)[C@H](C)[C@H]2N(CCCCn3cnc(-c4cccnc4)c3)C(=O)O[C@]12C [TELITHROMYCIN] | < 2 | ≤ 0.06 | 32 (≈ 39.4 µM) | 4 (≈ 4.93 µM) | 40 | Stable | 0.7 | ≤ 0.06 | ≤ 0.06 | 37.5 | 31.2
CC[C@H]1OC(=O)[C@H](C)C(=O)[C@H](C)[C@@H](O[C@@H]2O[C@H](C)C[C@H](N(C)C)[C@H]2O)[C@](C)(O)C[C@@H](C)C(=O)[C@H](C)[C@H]2N(C3CN(Cc4c(O)cnc5ncccc45)C3)C(=O)O[C@]12C | < 2 | ≤ 0.06 | 0.25 (≈ 0.308 µM) | 4 (≈ 4.93 µM) | 140 | Unstable | < 0.3 | ≤ 0.06 | ≤ 0.06 | – | –
CC[C@H]1OC(=O)[C@H](C)C(=O)[C@H](C)[C@@H](O[C@@H]2O[C@H](C)C[C@H](N(C)C)[C@H]2O)[C@](C)(O)C[C@@H](C)C(=O)[C@H](C)[C@H]2N(C3CN([C@@H](C)c4ccnc5ncccc45)C3)C(=O)O[C@]12C | < 2 | ≤ 0.06 | 16 (≈ 19.8 µM) | 16 (≈ 19.8 µM) | – | – | – | 0.25 (≈ 0.309 µM) | ≤ 0.06 | – | –
